Results published in ChEMBL document CHEMBL1833957, “P1-substituted symmetry-based human immunodeficiency virus protease inhibitors with potent antiviral activity against drug-resistant viruses” (J Med Chem, 2011).
≈ marks a conversion by molar mass, not a printed value.

How the values were obtained:
[1] = tested on: Human immunodeficiency virus 1; experiment: Antiviral activity against HIV1 harboring protease L10I, I13V, G16A, Q18H, L33F, N37D, M46I, I54V, G57R, Q61H,I62V, L63P, A71L, I72T, L76V, V77I, V82A, N88G, L90M, I93L mutant infected in human MT4 cells assessed as inhibition of virus-induced cell death after 5 days by MTT assay relative to wild type HIV1 pNL4-3; type: functional
Liver microsomes [2] = experiment: Metabolic stability in human liver microsomes assessed as disappearance of the compound after 20 mins in the presence of 0.4 uM CYP3A4 inhibitor ritonavir; type: ADME, Microsome
Liver microsomes [3] = experiment: Metabolic stability in human liver microsomes assessed as disappearance of the compound after 20 mins in the presence of 0.4 uM CYP3A4 inhibitor ritonavir
[4] = Oral bioavailability in rat at 5 mg/kg; type: ADME, organism-based; details: in vivo
[5] = tested on: Human immunodeficiency virus 1; experiment: Antiviral activity against wild type HIV1 pNL4-3 infected in human MT4 cells assessed as inhibition of virus-induced cell death after 5 days by MTT assay in presence of 50% human serum; type: functional, organism-based; details: Human immunodeficiency virus 1, pNL4-3, MT4, 120 h
[6] = Cmax in rat at 5 mg/kg, po; type: ADME, organism-based; parameters: dose 5 mg/kg, route oral; details: in vivo
Procedure, shortened: (§1)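 Rats given a single 5 mg/kg oral dose with no ritonavir. Plasma Cmax is reported in μg/mL and AUC in μg h/mL.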

[7] = tested on: Human immunodeficiency virus 1; experiment: Antiviral activity against wild type HIV1 pNL4-3 infected in human MT4 cells assessed as inhibition of virus-induced cell death after 5 days by MTT assay; type: functional, organism-based; details: Human immunodeficiency virus 1, pNL4-3, MT4, 120 h
Procedure, shortened: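 EC50 measured against wild-type virus in MT-4 cells, with no human serum added.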

[8] = tested on: Human immunodeficiency virus 1; experiment: Antiviral activity against HIV1 A17 harboring protease L10F, V32I, M46I, I47V, Q58E and I84V mutant infected in human MT4 cells assessed as inhibition of virus-induced cell death after 5 days by MTT assay relative to wild type HIV1 pNL4-3; type: functional
[9] = tested on: Human immunodeficiency virus 1; experiment: Antiviral activity against HIV1 isolate 1 harboring protease L10I, E35D, N37D, M46I, I54V, G57R, L63P, A71V, T74P, I84V, L90M, I93L mutant infected in human MT4 cells assessed as inhibition of virus-induced cell death after 5 days by MTT assay relative to wild type HIV1 pNL4-3; type: functional
[10] = Cmax in rat at 5 mg/kg, po co-administered with 5 mg/kg of CYP3A4 inhibitor ritonavir; type: ADME, organism-based; parameters: dose 5 mg/kg, route oral; details: in vivo
Procedure, shortened: (§2)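 Rats given 5 mg/kg orally together with 5 mg/kg ritonavir. Plasma Cmax is reported in μg/mL and AUC in μg h/mL.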

[11] = Metabolic stability in human liver microsomes assessed as disappearance of the compound after 20 mins; type: ADME, Microsome; details: read-out: Drug metabolism
[12] = AUC in rat at 5 mg/kg, po co-administered with 5 mg/kg of CYP3A4 inhibitor ritonavir; type: ADME, organism-based; details: plasma; procedure, shortened: as §2
[13] = tested on: Human immunodeficiency virus 1; experiment: Antiviral activity against HIV1 B26 harboring protease L33F, K45I, M46I, I50V, A71V and V82F mutant infected in human MT4 cells assessed as inhibition of virus-induced cell death after 5 days by MTT assay relative to wild type HIV1 pNL4-3; type: functional
[14] = Oral bioavailability in rat at 5 mg/kg co-administered with 5 mg/kg of CYP3A4 inhibitor ritonavir relative to iv dose without ritonavir co-administration; type: ADME, organism-based; details: in vivo
Procedure, shortened: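 Rats given 5 mg/kg orally with 5 mg/kg ritonavir. Bioavailability (%) is calculated against an IV dose given without ritonavir.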

[15] = AUC in rat at 5 mg/kg, po; type: ADME, organism-based; parameters: dose 5 mg/kg, route oral; details: plasma; procedure, shortened: as §1
Rattus norvegicus = experiment: Ratio of AUC in rat at 5 mg/kg, po co-administered with 5 mg/kg CYP3A4 inhibitor ritonavir to AUC in rat at 5 mg/kg, po in the absence of CYP3A4 inhibitor ritonavir; type: ADME, organism-based; details: in vivo
[16] = Aqueous solubility of the compound; type: physicochemical; details: buffer
[17] = Permeability of the compound; type: ADME; details: not told; read-out: permeability

Row | Structure (SMILES) | fold change (FC) [1] | Stability (Liver microsomes [2]) | Stability (Liver microsomes [3]) | bioavailability [4] | EC50 [5] | Cmax [6] | EC50 [7] | fold change (FC) [8] | fold change (FC) [9] | Cmax [10] | metabolised at 20 min [11] | AUC [12] | fold change (FC) [13] | bioavailability [14] | AUC [15] | Ratio AUC (Rattus norvegicus) | solubility [16] | Papp [17]
1 | COC(=O)N[C@H](C(=O)N[C@@H](Cc1ccccc1)C[C@H](O)[C@H](Cc1ccc(-c2cccnc2)cc1)NC(=O)[C@@H](NC(=O)OC)C(C)(C)C)C(C)(C)C | 17 | Stable | Stable | 5% | 35 nM | 180 ng/mL | 11 nM | 2 | 29 | 430 ng/mL | 40% | 740 ng·h/mL | 3 | 25% | 160 ng·h/mL |  |  | 
2 | COC(=O)N[C@H](C(=O)N[C@@H](Cc1ccccc1)C[C@H](O)[C@H](Cc1ccc(-c2ccccn2)cc1)NC(=O)[C@@H](NC(=O)OC)C(C)(C)C)C(C)(C)C |  | Stable | Stable | 7% | 19 nM | 280 ng/mL | 6 nM | 20 |  | 1550 ng/mL | 40% | 4880 ng·h/mL | 29 | > 100% | 190 ng·h/mL | 25 |  | 
3 | COC(=O)N[C@H](C(=O)N[C@@H](Cc1ccccc1)C[C@H](O)[C@H](Cc1ccc(-c2cncc(F)c2)cc1)NC(=O)[C@@H](NC(=O)OC)C(C)(C)C)C(C)(C)C | 2 |  |  | 13% | 24 nM | 110 ng/mL | 4 nM | 3 | 38 |  | 40% |  | 3 |  | 160 ng·h/mL |  | 10.4 µM (≈ 7.51 µg/mL) | 7.3 ×10⁻⁶ cm/s
